ChEMBL document CHEMBL3046678, “Isolation and characterization of new p-Terphenyls with antifungal, antibacterial, and antioxidant activities from halophilic actinomycete Nocardiopsis gilva YIM 90087” (2013)
≈ marks a conversion by molar mass, not a printed value.

Assays:
[1] = Antioxidant activity assessed as ABTS radical scavenging activity at 2 mg/ml after 5 min by spectrophotometric analysis; assay type: functional
In short: (§1)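 ABTS radical cation made from ABTS (7 mM) and potassium persulfate (2.45 mM), held 16 h in dark at room temperature, then 350 μL diluted to 25 mL with aqueous 80% EtOH. Sample added to 250 μL working solution, kept 5 min in dark at room temperature, A734 read. Scavenging % = [1 − (Ae − As)/Ac] × 100 against solvent control, triplicate.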

[2] = system: Radical scavenging activity; experiment: Antioxidant activity assessed as DPPH radical scavenging activity at 0.8 mg/ml after 30 min by spectrophotometric analysis; assay type: functional
In short: (§2)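 DPPH stock diluted 1:20 in EtOH; 290 μL of this mixed with 10 μL sample, EtOH as negative control, vitamin C as positive control. Kept 30 min in dark, absorbance read at 517 nm. Scavenging % = [1 − (Ae − As)/Ac] × 100, where As is sample blank absorbance. Triplicate.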

[3] = Antioxidant activity assessed as ABTS radical scavenging activity at 0.16 mg/ml after 5 min by spectrophotometric analysis; assay type: functional; in short: as §1
[4] = Antioxidant activity assessed as superoxide anion radical scavenging activity at 5 mg/ml after 5 min by spectrophotometric analysis; assay type: functional
In short: (§3)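 Superoxide made by non-enzymatic NADH–PMS system, detected by NBT reduction. 200 μL mix of 150 μM NBT and 234 μM NADH in 16 mM Tris-HCl pH 8.0, plus 10 μL sample. Reaction started with 100 μL of 30 μM PMS in the same buffer, 5 min at room temperature, A560 read. % = [1 − (Ae − As)/Ac] × 100, triplicate.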

Staphylococcus aureus = experiment: Antibacterial activity against Staphylococcus aureus after 24 hr by microdilution method; assay type: functional
In short: (§4)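 Bacteria from 18-h cultures in LB broth at 1 × 10^5 CFU/mL, 96-well broth microdilution. Compounds in DMSO (final ≤5%), 2-fold serial dilutions from 512 to 0.5 μg/mL. Incubated 37 °C for 24 h. DMSO-only negative control, kanamycin positive control. Growth read by microscope. MIC is the lowest concentration giving complete growth inhibition. Three repeats.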

Pyricularia oryzae = experiment: Antifungal activity against Magnaporthe oryzae after 4 days by microdilution method; assay type: functional
In short: (§5)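 Spores from 4-day-old cultures in PDB broth at 1 × 10^3 spores/mL, 96-well broth microdilution. Compounds in DMSO (final ≤5%), 2-fold serial dilutions 512–0.5 μg/mL. Incubated 28 °C, 4 days. DMSO negative control, nystatin positive control. Growth checked microscopically. MIC is the lowest concentration with complete inhibition. Experiments repeated three times.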

Bacillus subtilis = experiment: Antibacterial activity against Bacillus subtilis after 24 hr by microdilution method; assay type: functional
In short: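 Bacteria grown 18 h, diluted in LB broth to 1 × 10^5 CFU/mL in 96-well microplates. Compounds in DMSO, 2-fold serial dilutions 512 to 0.5 μg/mL final, DMSO ≤5%. Incubated 37 °C for 24 h, growth checked by microscope. MIC = lowest concentration giving complete growth inhibition. DMSO negative control, kanamycin positive control, three repeats.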

[5] = Antioxidant activity assessed as superoxide anion radical scavenging activity at 2 mg/ml after 5 min by spectrophotometric analysis; assay type: functional; in short: as §3
[6] = system: Radical scavenging activity; experiment: Antioxidant activity assessed as DPPH radical scavenging activity at 2 mg/ml after 30 min by spectrophotometric analysis; assay type: functional; in short: as §2
[7] = Antioxidant activity assessed as ABTS radical scavenging activity at 0.5 mg/ml after 5 min by spectrophotometric analysis; assay type: functional; in short: as §1
Aspergillus niger = experiment: Antifungal activity against Aspergillus niger after 4 days by microdilution method; assay type: functional, organism-based; in short: as §5
Fusarium culmorum = experiment: Antifungal activity against Fusarium culmorum after 4 days by microdilution method; assay type: functional; in short: as §5
Fusarium avenaceum = experiment: Antifungal activity against Fusarium avenaceum after 4 days by microdilution method; assay type: functional; in short: as §5
Candida albicans = experiment: Antifungal activity against Candida albicans after 4 days by microdilution method; assay type: functional; in short: as §5
Fusarium graminearum = experiment: Antifungal activity against Fusarium graminearum after 4 days by microdilution method; assay type: functional; in short: as §5
Trichophyton verrucosum = experiment: Antifungal activity against Trichophyton verrucosum after 4 days by microdilution method; assay type: functional, organism-based; in short: as §5
Escherichia coli = experiment: Antibacterial activity against Escherichia coli after 24 hr by microdilution method; assay type: functional; in short: as §4
[8] = system: Radical scavenging activity; experiment: Antioxidant activity assessed as DPPH radical scavenging activity at 4 mg/ml after 30 min by spectrophotometric analysis; assay type: functional; in short: as §2
[9] = Antioxidant activity assessed as ABTS radical scavenging activity at 1 mg/ml after 5 min by spectrophotometric analysis; assay type: functional; in short: as §1

For `C[C@@H]1NC(=O)[C@H](Cc2c[nH]c3ccccc23)NC1=O`, which Activity [1] is on record?
The Activity was 54.6%.

Which results are given for `O=C1O[C@H]([C@@H](O)CO)C(O)=C1O`?
Activity [2]: 43.9%; Activity [3]: 79.1%; Activity [4]: 75.5%

With `CO[C@@H]1[C@@H](OC(N)=O)[C@@H](O)[C@H](Oc2ccc3c(O)c(NC(=O)c4ccc(O)c(CC=C(C)C)c4)c(=O)oc3c2C)OC1(C)C` [NOVOBIOCIN] as the molecule, how does the MIC (Staphylococcus aureus) read?
The MIC was 64 µg/mL (≈ 104 µM).

What about the MIC (Pyricularia oryzae; 96 h) of the same molecule?
The MIC was 16 µg/mL (≈ 26.1 µM).

And the MIC (Bacillus subtilis)?
The MIC was 16 µg/mL (≈ 26.1 µM).

What about the Activity [5] of the same molecule?
The Activity was 77.9%.

What about the Activity [6] of the same molecule?
Its Activity is 47.7%.

And the Activity [7]?
The Activity was 78.2%.

Which MIC (Aspergillus niger) does the source give for NYSTATIN here?
The MIC was 8 µg/mL.

And the MIC (Fusarium culmorum)?
Its MIC is 1 µg/mL.

And the MIC (Fusarium avenaceum)?
The MIC was 1 µg/mL.

What about the MIC (Pyricularia oryzae) of the same molecule?
The MIC was 8 µg/mL.

What about the MIC (Candida albicans) of the same molecule?
The MIC was 4 µg/mL.

What about the MIC (Fusarium graminearum) of the same molecule?
The MIC was 4 µg/mL.

And the MIC (Trichophyton verrucosum)?
Its MIC is 4 µg/mL.

For `NC[C@H]1O[C@H](O[C@H]2[C@H](O)[C@@H](O[C@H]3O[C@H](CO)[C@@H](O)[C@H](N)[C@H]3O)[C@H](N)C[C@@H]2N)[C@H](O)[C@@H](O)[C@@H]1O` [KANAMYCIN], which MIC (Staphylococcus aureus) is on record?
Its MIC is 4 µg/mL (≈ 8.26 µM).

What about the MIC (Bacillus subtilis) of the same molecule?
Its MIC is 1 µg/mL (≈ 2.06 µM).

And the MIC (Escherichia coli)?
Its MIC is 1 µg/mL (≈ 2.06 µM).

With `COc1ccc(-c2c(OC)c(O)c(-c3ccc(OC)cc3)c3scnc23)cc1` as the molecule, how does the Activity [8] read?
Its Activity is 14.3%.

And the Activity [1]?
The Activity was 28.4%.

With `COc1ccc(-c2cc(O)c(-c3ccc(OC)cc3)c(OC)c2OC)cc1` as the molecule, how does the MIC (Fusarium culmorum; 96 h) read?
The MIC was 128 µg/mL (≈ 349 µM).

What about the MIC (Fusarium avenaceum; 96 h) of the same molecule?
The MIC was 8 µg/mL (≈ 21.8 µM).

What about the MIC (Bacillus subtilis) of the same molecule?
Its MIC is 64 µg/mL (≈ 175 µM).

What about the Activity [9] of the same molecule?
The Activity was 68.6%.

And the MIC (Candida albicans; 96 h)?
The MIC was 32 µg/mL (≈ 87.3 µM).

And the MIC (Fusarium graminearum; 96 h)?
The MIC was 16 µg/mL (≈ 43.7 µM).

What about the Activity [6] of the same molecule?
The Activity was 54.9%.
